Screening results (PubChem BioAssay)
The list is not random: actives were taken first. Their share in the collection is about 3.3%.
ABCB6 inh MLPCN – inhibitors of human ABC transporter ABCB6; Q9NP58; K562-ABCB6 porphyrin accumulation, flow cytometry, 1 h; hits give low values; fluorescence ratio to DMSO, % at 10 µM; actives 0.19% (n = 360,000);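 active = fluorescence ratio to DMSO below 75%, the collection mean minus 3 SD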;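 note: signal is porphyrin accumulated inside mitochondria; lower ratio means ABCB6 inhibition with less porphyrin fluorescence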
Target sequence (Q9NP58 whole entry, looked up): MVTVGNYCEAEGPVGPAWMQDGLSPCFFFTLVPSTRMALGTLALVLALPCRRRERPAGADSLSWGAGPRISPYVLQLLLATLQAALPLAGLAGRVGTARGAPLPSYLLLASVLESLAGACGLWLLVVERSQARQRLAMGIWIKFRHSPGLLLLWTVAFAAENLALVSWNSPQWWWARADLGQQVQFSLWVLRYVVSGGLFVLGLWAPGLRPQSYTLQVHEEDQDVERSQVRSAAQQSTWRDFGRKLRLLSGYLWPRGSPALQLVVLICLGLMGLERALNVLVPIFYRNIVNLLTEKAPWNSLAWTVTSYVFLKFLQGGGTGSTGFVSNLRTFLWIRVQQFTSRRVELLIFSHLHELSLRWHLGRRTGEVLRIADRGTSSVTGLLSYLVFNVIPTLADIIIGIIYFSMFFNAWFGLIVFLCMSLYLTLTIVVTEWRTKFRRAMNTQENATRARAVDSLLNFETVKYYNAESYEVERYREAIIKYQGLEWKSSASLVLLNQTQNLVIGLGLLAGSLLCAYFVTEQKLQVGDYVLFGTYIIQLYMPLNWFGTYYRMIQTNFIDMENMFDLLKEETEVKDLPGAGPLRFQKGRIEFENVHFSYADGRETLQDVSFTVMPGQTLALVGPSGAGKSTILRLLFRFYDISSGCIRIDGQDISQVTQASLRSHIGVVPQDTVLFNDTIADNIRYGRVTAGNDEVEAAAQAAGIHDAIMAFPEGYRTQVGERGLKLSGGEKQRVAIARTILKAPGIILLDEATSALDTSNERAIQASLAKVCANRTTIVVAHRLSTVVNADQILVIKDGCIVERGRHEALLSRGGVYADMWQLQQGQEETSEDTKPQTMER
STAT3 activator – STAT3 signaling activation. U3A cells, IL-6 STAT3-luciferase reporter, luminescence; 100% = signal with IL-6 EC80 alone. activation (% of control), % at 5.6 µM. actives 0.91% (n = 190,000);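 active = activation above the screen-wide mean of compound activation plus 3 SD, cut at about 130% in these data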
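Assay system – human STAT1-deficient U3A cells with stable STAT3-luciferase reporter · Also added – IL-6 (33 ng/mL) · Schedule – compound 1 h, then IL-6 6 h at 37 °C · Technique – reporter luminescence signal · Evaluation – % activation versus median of IL-6-stimulated wells · Benchmarks – IL-6-only wells as 100% reference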
AHR activator – activators of human aryl hydrocarbon receptor | activation, % at 5 µM | P35869 | AID 2796 | AHR-responsive luciferase reporter cells, luminescence | actives 2.5% (n = 320,000); in the data active = activation above about 47%
FXN GAA850 act – frataxin GAA850 promoter activation; actives 0.56% (n = 360,000); activation, % at 6 µM; HEK293 lucGAA850 FXN promoter luciferase reporter, 24 h; percent of 10 µM SAHA response; AID 540364;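 active = activation above the average of all compounds screened plus 3 SD, cutoff fixed separately per campaign, cut at about 7.5% in these data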
Of the large screens only hits and unclear results are named; the others gave an inactive call.

O=C(CSc1nc2[nH]ncc2c(=O)[nH]1)NCc1ccccc1	none
COc1ccc(-c2cc(-c3ccccc3)nc(NN)n2)cc1OC	AHR activator 65.4 (no result: STAT3 activator)
N#C/C(=C\c1ccc(-c2cccc([N+](=O)[O-])c2)o1)C(=O)Nc1nc(-c2cccs2)cs1	AHR activator 78.5 (no result: STAT3 activator)
CCCCCCCn1c(C)nnc1-c1cnn(C)c1N	AHR activator 70
COc1ccc(C2CC(c3ccc(OC)c(OC)c3)=NN2C(=O)c2ccccc2)cc1 (stereo not drawn)	none (no result: STAT3 activator)
COc1ccc(-c2csc(NC(=O)CSc3n[nH]c(C)n3)n2)cc1	none (no result: STAT3 activator)
CC(=O)Nc1ccc(S(=O)(=O)N2CCC(C(=O)NCc3cccnc3)CC2)cc1	none (no result: STAT3 activator)
c1ccc2c(c1)nc(NC1CCCCC1)c1nncn12	STAT3 activator 135.7
Nc1nnc(SCC(=O)c2cccc([N+](=O)[O-])c2)s1	none
CCN(CC)CCn1c(=N)n(CC(=O)c2ccc(Br)s2)c2ccccc21	AHR activator 70 (no result: STAT3 activator)
COc1ccc(NC(=S)N(CCc2c(C)[nH]c3ccc(C)cc23)Cc2cccs2)cc1	AHR activator 64.5
C/C(=N/NC(=O)c1ccc2nc[nH]c2c1)c1cccs1	none
Cc1ccc(C(=O)c2sc3nsc(C)c3c2N)cc1	AHR activator 64
COc1ccc(C(=O)/C=C2/C(=O)Nc3ccccc32)cc1	none (no result: STAT3 activator, AHR activator)
CCC(C)(C)n1nnnc1CN1CCC(c2nc3ccc(C)cc3[nH]2)CC1	none
N/C(=N\OC(=O)c1ccc2c(c1)OCO2)c1cccnc1	AHR activator 67
CCCCCCSc1cc(-c2nc3cnccn3c2NCc2ccccc2)ccc1OC	AHR activator 49 (no result: STAT3 activator)
CC(C)C(=O)Nc1cccc(-c2cn3ccccc3n2)c1	none
COc1cc(-c2cc(-c3nnco3)c3ccccc3n2)cc(OC)c1OC	none
O=C(Nc1ccc(Cl)c([N+](=O)[O-])c1)c1cnccn1	AHR activator 70.4
CCOc1ccccc1CSc1nc2ccccc2[nH]1	AHR activator 53.6
CCCOc1ccc(CNC(=S)N/N=C/c2ccc([N+](=O)[O-])cc2)cc1	ABCB6 inh MLPCN 62.0
CCN(C(=O)c1c([N+](=O)[O-])cnn1C)c1ccccc1	none (no result: STAT3 activator, AHR activator)
COc1ccc(C)cc1NC(=O)C(OC(=O)C1CC1)c1ccccc1 (stereo not drawn)	AHR activator 55.4
CCOC(=O)c1[nH]c2ccccc2c1NC(=O)CC(C)C	none (no result: STAT3 activator)
COc1ccc(CCNC(=O)Cc2ccc(NS(=O)(=O)c3ccc(F)cc3)cc2)cc1OC	none (no result: STAT3 activator)
Cc1cc(C)cc(NC(=O)c2ccc3nc[nH]c3c2)c1	none
COc1cc2c(cc1NC(=O)CCC(=O)O)oc1ccccc12	none (no result: STAT3 activator)
Cn1c(O)c(C2=c3ccccc3=NC2=O)sc1=Nc1ccc(Cl)cc1	AHR activator 55.9
COc1ccc(-c2csc(NC(=O)CSc3n[nH]c(N)n3)n2)cc1	AHR activator 49.3
Cc1ccc(C)c2nc3sc(C(=O)N4CCOCC4)c(N)c3cc12	none
CCOC(=O)C(C(=O)OCC)C(C[N+](=O)[O-])c1ccccc1 (stereo not drawn)	none
O=C(Cc1csc(Nc2nc(=S)[nH]c3ccccc23)n1)N1CCN(c2cccc(C(F)(F)F)c2)CC1	STAT3 activator 134.8
Nn1c(SCc2ccccn2)nncc1=O	none
COCCC(=O)Nc1ccc2c(c1)CN(C(=O)CCSC)CC2	none
CC1(C(=O)NS(=O)(=O)c2ccc(C#N)cc2)CCN1C(=O)Cc1ccc(Cl)cc1Cl (stereo not drawn)	none (no result: STAT3 activator, AHR activator)
COCCNC(=O)C1(C)CCCN(Cc2ccc(Cl)c(Cl)c2)C1 (stereo not drawn)	none (no result: STAT3 activator, AHR activator)
N#CC1=C(N)Oc2c(oc(CO)cc2=O)C12C(=O)Nc1ccc(Cl)cc12 (stereo not drawn)	none
COc1cc(NC(=O)c2cccnc2)c(Cl)cc1NC(=O)c1ccc(Cl)cc1	AHR activator 63.5 (no result: STAT3 activator)
C#CCSc1nc(-c2ccccc2)cc(C(F)(F)F)c1C#N	AHR activator 64
CCn1c(COc2ccc(OC)cc2)nnc1SCc1nc2ccccc2c(=O)[nH]1	none (no result: ABCB6 inh MLPCN, FXN GAA850 act)
Cc1ccc(-c2[nH]nc(N)c2N=Nc2ccccc2C)cc1	AHR activator 62
CCOc1ccccc1CNC(=O)c1c([N+](=O)[O-])c(C)nn1C	AHR activator 61.4
O=C(CCN1C(=O)c2cccc3cccc(c23)C1=O)N1CCOCC1	none
CCOC(=O)c1c(NC(=O)CSc2c[nH]c3ccccc23)sc2c1CCCC2	STAT3 activator 135
Nc1c(Cl)cc(C2=NCCn3nc4cc(C(F)(F)F)ccc4c32)cc1Cl	AHR activator 53.9 (no result: STAT3 activator)
Cc1ccccc1NCc1nc2ccccc2n1C	AHR activator 78.5 (no result: STAT3 activator)
COc1ccc(OC)c(Nc2nc(C3CC3)nc3c2nnn3Cc2ccccc2)c1	none
COc1cc(NC(=O)c2ccc(Br)cc2)c(OC)cc1NC(=O)c1ccccc1	AHR activator 63.3 (no result: STAT3 activator)
COc1ccccc1C(=O)Nc1ccccc1SC(=O)c1ccccc1OC	AHR activator 53.0 (no result: STAT3 activator)
CC(C)c1cc(C(=O)OCC(=O)N2CCN(C(=O)c3ccco3)CC2)c(O)c(C(C)C)c1	none (no result: STAT3 activator)
